Hits are enriched below; roughly 2.6% of the tested compounds scored in any of these assays.
SENP8 block-1: inhibitors of human SENP8 protease | AID 602440 | Q96LD8 | recombinant SENP8, Nedd8 substrate fluorescence | 0.64% of 360,000 active | inhibition, % at 20 µM; in the data active = inhibition mostly above about 40%, no sharp cut-off; inactive = mostly below about 27%
SENP6 inh: inhibitors of human SENP6 protease | Recombinant SENP6 catalytic domain, aminoluciferin luminescence | inhibition, % at 10 µM | 1.8% of 330,000 active;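 active = inhibition above about 50% at the single tested dose, limit read from the data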;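 also: plate controls were DMSO wells with enzyme for no effect and DMSO wells lacking enzyme for full effect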
SENP7 block: blocks the human protease SENP7; recombinant SENP7, Z-RLRGG-aminoluciferin luminescence, 40 min; inhibition, % at 5 µM; 1.5% of 330,000 active; AID 434973;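 active = inhibition above about 50% at the single test dose, limit read from the data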;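 also: plate controls were DMSO with enzyme for no effect and no enzyme buffer wells for full effect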
Target sequence (Q9BQF6 706-1050 limits assumed): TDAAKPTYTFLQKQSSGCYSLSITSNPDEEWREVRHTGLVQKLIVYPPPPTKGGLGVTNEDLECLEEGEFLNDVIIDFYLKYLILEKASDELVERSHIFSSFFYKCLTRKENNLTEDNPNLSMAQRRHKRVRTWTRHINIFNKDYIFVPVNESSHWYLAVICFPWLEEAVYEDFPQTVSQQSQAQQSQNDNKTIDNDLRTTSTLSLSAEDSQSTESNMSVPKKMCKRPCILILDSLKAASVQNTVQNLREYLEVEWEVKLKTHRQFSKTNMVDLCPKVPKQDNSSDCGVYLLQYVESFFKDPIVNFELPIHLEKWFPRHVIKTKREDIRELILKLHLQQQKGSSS
SENP1 FRET inh: SENP1 (human) catalytic domain inhibition. Q9P0U3. recombinant SENP1 catalytic domain, CyPet-SUMO1-YPet FRET cleavage. inhibition, % at 10 µM. AID 624204. 0.21% of 360,000 active;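 active = inhibition at least 30% at 10 µM, raw YFP signal under a set limit, fluorescence ratio 0.5 to 1.5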;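 also: 0% = enzyme with DMSO and 100% = no enzyme wells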
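Assay system: hSENP1 catalytic domain, recombinant. Amount: SENP1 enzyme, 20 pM final. Schedule: 50 min reaction, RT, dark. Technique: FRET, CFP and YFP emission. Control set: no-enzyme wells low, DMSO-plus-enzyme wells high control.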
UCH37 DUB inh: inhibitors of human deubiquitinating enzyme UCH37; inhibition, % (test concentration not listed); Q9Y5K5; purified proteasome/UCH37, Ub-AMC cleavage fluorescence; AID 588478; 0.33% of 330,000 active;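 active = mean inhibition over replicate wells above about 20%, limit read from the data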;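 also: 0% = compound-free wells with enzyme and 100% = wells lacking proteasome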
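Material: human UCH37 enzyme supplied as purified proteasome complex / Amount: 0.15 nM proteasome as dispensed / Buffer or medium: pH 7.4 Tris-HCl (50 mM) with ovalbumin, ATP-MgCl2, DTT / Times: preincubation 30 min, reaction 25 min, room temperature / Technique: AMC fluorescence from Ub-AMC cleavage, excitation 355 nm, emission 460 nm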
SENP8 block-2: SENP8 protease inhibition | Q96LD8 | purified SENP8, Z-RLRGG-aminoluciferin cleavage, luminescence | inhibition, % at 10 µM | 1.2% of 330,000 active; in the data active = inhibition above about 50%
SENP8 conf: SENP8 (human) inhibition, single concentration confirmation | shares compounds with SENP8 block-1 | purified SENP8, Nedd8-AMC/pro-Nedd8 cleavage fluorescence, 30 min | inhibition, % at 25 µM | 15% of 1,400 active | AID 624319; in the data active = inhibition mostly above about 39%, no sharp cut-off; inactive = mostly below about 34%
The depositor's hits bear a star; i = inactive; / = no result shown.

SMILES	SENP8 block-1	SENP6 inh	SENP7 block	SENP1 FRET inh	UCH37 DUB inh	SENP8 block-2	SENP8 conf
Cc1[nH]c2ccccc2c1C=NNC(=O)c1cccc(S(=O)(=O)Nc2cccc(C(F)(F)F)c2)c1	/	/	/	/	-2	/	/
Cc1ccc(N2C(=O)Cc3ccccc3C2=O)cc1	69*	40	17	-4	2	23	55*
COc1ccc(NC(=O)ON=Cc2c(C)nn(C(C)(C)C)c2C)cc1	/	/	/	/	5	/	/
Nc1nonc1-n1nnc(C(=O)NN=Cc2ccc(Br)cc2)c1CN1CCOCC1	/	/	/	/	5	/	/
COc1ccc(-c2nnc(SCc3ccccc3F)o2)cc1OC	24	4	2	4	2	0	/
O=C(CNC1CCN(Cc2ccccc2)CC1)Nc1ccc(S(=O)(=O)N2CCCCC2)cc1	43*	-20	0	-4	2	-13	8
O=C(NN=Cc1cc(Br)c(Br)o1)c1ccc2c(c1)OCCO2	/	/	/	/	8	/	/
COc1ccc(CCC(=O)NN=Cc2ccc3c(c2)OCO3)cc1	/	/	/	/	6	/	/
C=CCNC(=O)c1cc(Cl)cc(Cl)c1	8	-18	-2	-2	1	-4	/
Cc1[nH]cnc1CN1CCc2c(c3ccccc3n2C)C1=O	84*	21	17	1	1	12	76*
Cc1cc(C)n(N=Cc2c[nH]c3ccccc23)c(=O)c1	/	/	/	/	2	/	/
COc1ccc(NC(=O)CN2CCc3ccccc3C2)cc1S(=O)(=O)N1CCOCC1	47*	5	-6	-6	3	-10	8
Cc1c(/C(O)=C2/C(=O)C(=O)N(CCN3CCOCC3)C2c2cccs2)cnn1-c1ccccc1 (stereo not drawn)	-58	1	8	-2	14	-10	/
CC1=[N+](C)N(c2ccccc2)C(=O)C1N=C/C=C/c1ccccc1 (stereo not drawn)	42*	-21	-7	-1	12	-11	5
COc1ccc(NC(C)C(=O)NN=Cc2cc(Br)ccc2OC)cc1 (stereo not drawn)	/	/	/	/	1	/	/
Cc1cc(C)c2c(c1)/C(=N/Nc1ccc(S(N)(=O)=O)cc1[N+](=O)[O-])CCC2	53*	-3	9	6	/	3	-3
CCc1ccc(S(=O)(=O)Nc2ccc(-c3nc4cccnc4s3)cc2)s1	-461	21	-9	-30	i	7	/
O=C(COc1cccc2ccccc12)NN=Cc1ccncc1	/	/	/	/	3	/	/
N#C/C(=C\C1=C(N2CCOCC2)C(=C/c2cccc([N+](=O)[O-])c2)/CC1)C(=O)Nc1ccccc1F	48*	/	/	82	10	/	19
O=C(NN=Cc1ccc(N2CCOCC2)s1)c1ccc([N+](=O)[O-])cc1	43*	-2	-5	6	10	-2	31
NC(=O)Cn1cc(C=NNS(=O)(=O)c2cccc([N+](=O)[O-])c2)c2ccccc21	/	/	/	/	3	/	/
CCCOc1ccc(CCC(=O)N/N=C/c2ccco2)cc1	44*	-11	4	5	/	5	17
COc1ccc(C(=NO)C(C)(C)NO)cc1	/	/	/	/	0	/	/
c1ccc2[nH]c3cc4ncnc4cc3nc2c1	48*	39	18	46	11	12	60*
Cc1ccccc1N=Nc1c(C)[nH]n(-c2ccccc2)c1=O	/	/	/	/	8	/	/
SMILES	SENP8 block-1	SENP6 inh	SENP7 block	SENP1 FRET inh	UCH37 DUB inh	SENP8 block-2	SENP8 conf
O=C(NN=Cc1ccc(OC(=O)c2ccc([N+](=O)[O-])cc2)cc1)c1cccnc1	/	/	/	/	4	/	/
COCCNC(=O)c1n[nH]c2ccccc12	9	3	-3	1	4	-16	/
Cc1cccc(N2C(=O)Cc3ccccc3C2=O)c1	82*	31	24	-3	2	20	43
Cc1cc(C)nc(NC(=NCCc2c[nH]c3ccccc23)NC(=O)C(C)(C)C)n1	46*	-16	11	1	3	-3	20
COc1ccc(Br)c(C(=O)OCC(=O)N2CCC(Cc3ccccc3)CC2)c1	42*	-3	-9	0	3	-7	7
CC1=NN(c2ccccc2)C(=O)C1C=Nc1ccc(N(C)C)cc1 (stereo not drawn)	17*	-4	-7	-40	4	-8	14
